Assay results reported in ChEMBL document CHEMBL3286367, “Synthesis of new class of spirocarbocycle derivatives by multicomponent domino reaction and their evaluation for antimicrobial, anticancer activity and molecular docking studies” (2014).
≈ marks a conversion by molar mass, not a printed value. Calls of active or inactive are those of the source. The calls are words filed in the database; no cut-off is given here.

How the values were obtained:
Klebsiella aerogenes [1] = test: Antimicrobial activity against Enterobacter aerogenes MTCC 111 assessed as absence of visible growth after 48 to 72 hrs; assay type: functional
Klebsiella pneumoniae [2] = test: Antimicrobial activity against Klebsiella pneumonia MTCC 109 assessed as zone of inhibition at 1 mg/disc after 24 hrs incubation by disc diffusion assay; assay type: functional
How it was run: (§1)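 Inocula grown in Mueller Hinton broth for 24 h at 37 °C and swabbed onto Mueller Hinton agar. Discs carried 1 mg compound each and stood 30 min at room temperature before 24 h incubation at 37 °C. Solvent as negative control. Inhibition zones recorded in mm; experiment done twice.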

Candida albicans = test: Antifungal activity against Candida albicans MTCC 227 assessed as zone of inhibition at 1 mg/disc after 48 hrs incubation by disc diffusion assay; assay type: functional
How it was run: (§2)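 Disc diffusion on Mueller Hinton agar with swabbed cultures, 1 mg compound per disc. Discs stood 30 min at room temperature for diffusion, then plates incubated 48 h at 28 °C. Solvent as negative control. Yeast pre-grown in Sabouraud dextrose broth at 28 °C for 48-72 h; filamentous fungal spores came from SDA slants grown 10 days at 28 °C. Zone diameters in mm; run twice.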

Micrococcus luteus [3] = test: Antimicrobial activity against Micrococcus luteus MTCC 106 assessed as absence of visible growth after 48 to 72 hrs; assay type: functional
[4] = tested on: Staphylococcus epidermidis; test: Antimicrobial activity against Staphylococcus epidermidis MTCC 3615 assessed as absence of visible growth after 24 hrs
Staphylococcus aureus [5] = test: Antimicrobial activity against Staphylococcus aureus MTCC 96 assessed as absence of visible growth after 48 to 72 hrs; assay type: functional
Staphylococcus aureus [6] = test: Antimicrobial activity against Staphylococcus aureus MTCC 96 assessed as zone of inhibition at 1 mg/disc after 24 hrs incubation by disc diffusion assay; assay type: functional; how it was run: as §1
Proteus vulgaris [7] = test: Antimicrobial activity against Proteus vulgaris MTCC 1771 assessed as absence of visible growth after 48 to 72 hrs; assay type: functional
Shigella flexneri [8] = test: Antimicrobial activity against Shigella flexneri MTCC 1457 assessed as absence of visible growth after 24 hrs
Staphylococcus aureus [9] = test: Antimicrobial activity against methicillin-resistant Staphylococcus aureus assessed as zone of inhibition at 1 mg/disc after 24 hrs incubation by disc diffusion assay; assay type: functional
How it was run: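 Inoculum grown in Mueller Hinton broth 24 h at 37°C, swabbed onto Mueller Hinton agar and dried 10 min. Discs loaded at 1 mg/disc, then 30 min at room temperature for diffusion. Plates incubated 24 h at 37°C. Solvent negative control; streptomycin positive control. Zone of inhibition read in mm; experiment done twice.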

Klebsiella aerogenes [10] = test: Antimicrobial activity against Enterobacter aerogenes MTCC 111 assessed as zone of inhibition at 1 mg/disc after 24 hrs incubation by disc diffusion assay; assay type: functional; how it was run: as §1
Shigella flexneri [11] = test: Antimicrobial activity against Shigella flexneri MTCC 1457 assessed as zone of inhibition at 1 mg/disc after 24 hrs incubation by disc diffusion assay; assay type: functional; how it was run: as §1
Klebsiella pneumoniae [12] = test: Antimicrobial activity against Klebsiella pneumonia MTCC 109 assessed as absence of visible growth after 24 hrs
Malassezia pachydermatis = test: Antifungal activity against Malassezia pachydermatis assessed as zone of inhibition at 1 mg/disc after 48 hrs incubation by disc diffusion assay; assay type: functional; how it was run: as §2
Staphylococcus aureus [13] = test: Antimicrobial activity against methicillin-resistant Staphylococcus aureus assessed as absence of visible growth after 48 to 72 hrs; assay type: functional
How it was run: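 Broth two-fold serial dilution in 96-well plates, 1000 to 7.81 µg/mL, compound dissolved in DMSO (2%). Inoculum grown in Mueller Hinton broth 24 h at 37°C. Streptomycin positive control. 5 µl of tested broth plated on MHA; MIC is the lowest concentration inhibiting visible growth on agar.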

Salmonella typhimurium [14] = test: Antimicrobial activity against Salmonella typhimurium MTCC 1251 assessed as zone of inhibition at 1 mg/disc after 24 hrs incubation by disc diffusion assay; assay type: functional, Salmonella enterica subsp. enterica serovar Typhimurium; how it was run: as §1
[15] = tested on: Staphylococcus epidermidis; test: Antimicrobial activity against Staphylococcus epidermidis MTCC 3615 assessed as zone of inhibition at 1 mg/disc after 24 hrs incubation by disc diffusion assay; assay type: functional; how it was run: as §1
Proteus vulgaris [16] = test: Antimicrobial activity against Proteus vulgaris MTCC 1771 assessed as zone of inhibition at 1 mg/disc after 24 hrs incubation by disc diffusion assay; assay type: functional; how it was run: as §1
Salmonella typhimurium [17] = test: Antimicrobial activity against Salmonella typhimurium MTCC 1251 assessed as absence of visible growth after 48 to 72 hrs; assay type: functional, Salmonella enterica subsp. enterica serovar Typhimurium; conditions: Salmonella enterica
Micrococcus luteus [18] = test: Antimicrobial activity against Micrococcus luteus MTCC 106 assessed as zone of inhibition at 1 mg/disc after 24 hrs incubation by disc diffusion assay; assay type: functional; how it was run: as §1
Klebsiella pneumoniae [19] = test: Antimicrobial activity against Klebsiella pneumonia MTCC 109 assessed as absence of visible growth after 48 to 72 hrs; assay type: functional
[20] = tested on: Staphylococcus epidermidis; test: Antimicrobial activity against Staphylococcus epidermidis MTCC 3615 assessed as absence of visible growth after 48 to 72 hrs; assay type: functional

SMILES	MIC (Klebsiella aerogenes [1])	inhibition zone (IZ) (Klebsiella pneumoniae [2])	MIC (Micrococcus luteus [3])	MIC [4]	MIC (Staphylococcus aureus [5])	inhibition zone (IZ) (Staphylococcus aureus [6])	MIC (Proteus vulgaris [7])	MIC (Shigella flexneri [8])	inhibition zone (IZ) (Staphylococcus aureus [9])	inhibition zone (IZ) (Klebsiella aerogenes [10])	inhibition zone (IZ) (Shigella flexneri [11])	MIC (Klebsiella pneumoniae [12])	MIC (Staphylococcus aureus [13])	inhibition zone (IZ) (Salmonella typhimurium [14])	inhibition zone (IZ) [15]	inhibition zone (IZ) (Proteus vulgaris [16])	MIC (Salmonella typhimurium [17])	inhibition zone (IZ) (Micrococcus luteus [18])	inhibition zone (IZ) (Candida albicans)	inhibition zone (IZ) (Malassezia pachydermatis)	other results
N#CC1=C(N)C2(C(=O)c3ccccc3C2=O)[C@@H](c2ccccc2F)[C@@H]2CCC=C12 (relative stereo)	250 µg/mL (≈ 650 µM)	15 mm	250 µg/mL (≈ 650 µM)	125 µg/mL (≈ 325 µM)	250 µg/mL (≈ 650 µM)	14 mm	250 µg/mL (≈ 650 µM)	250 µg/mL (≈ 650 µM)	16 mm	15 mm	10 mm	250 µg/mL (≈ 650 µM)	125 µg/mL (≈ 325 µM)	12 mm	17 mm	14 mm	250 µg/mL (≈ 650 µM)	12 mm			inhibition (Candida albicans): inactive; inhibition (Malassezia pachydermatis): inactive
N#CC1=C(N)C2(C(=O)c3ccccc3C2=O)[C@@H](c2cccc3ccccc23)[C@@H]2CCCC=C12 (relative stereo)	125 µg/mL (≈ 290 µM)	17 mm	62.5 µg/mL (≈ 145 µM)	125 µg/mL (≈ 290 µM)	250 µg/mL (≈ 581 µM)	12 mm	125 µg/mL (≈ 290 µM)	62.5 µg/mL (≈ 145 µM)	21 mm	17 mm	21 mm	125 µg/mL (≈ 290 µM)	62.5 µg/mL (≈ 145 µM)	18 mm	15 mm	19 mm	125 µg/mL (≈ 290 µM)	22 mm	10 mm	9 mm	
N#CC1=C(N)C2(C(=O)c3ccccc3C2=O)[C@@H](c2ccoc2)[C@@H]2CCCC=C12 (relative stereo)	250 µg/mL (≈ 675 µM)	12 mm	125 µg/mL (≈ 337 µM)	250 µg/mL (≈ 675 µM)	250 µg/mL (≈ 675 µM)	14 mm	250 µg/mL (≈ 675 µM)	250 µg/mL (≈ 675 µM)	13 mm	15 mm	14 mm	250 µg/mL (≈ 675 µM)	250 µg/mL (≈ 675 µM)	10 mm	12 mm	15 mm	500 µg/mL (≈ 1350 µM)	18 mm	13 mm	12 mm	
COc1ccc([C@H]2[C@@H]3CCCC=C3C(C#N)=C(N)C23C(=O)CCCC3=O)cc1 (relative stereo)	250 µg/mL (≈ 664 µM)	16 mm	250 µg/mL (≈ 664 µM)		250 µg/mL (≈ 664 µM)	14 mm	125 µg/mL (≈ 332 µM)	125 µg/mL (≈ 332 µM)	15 mm	14 mm	19 mm		250 µg/mL (≈ 664 µM)	11 mm	13 mm	17 mm	250 µg/mL (≈ 664 µM)	21 mm	10 mm	9 mm	MIC (Klebsiella pneumoniae [19]): 125 µg/mL (≈ 332 µM); MIC [20]: 250 µg/mL (≈ 664 µM)
CN[C@@H]1[C@H](O[C@H]2[C@H](O[C@H]3[C@H](O)[C@@H](O)[C@H](N=C(N)N)[C@@H](O)[C@@H]3N=C(N)N)O[C@@H](C)[C@]2(O)C=O)O[C@@H](CO)[C@H](O)[C@H]1O [STREPTOMYCIN]	25 µg/mL (≈ 43 µM)	20 mm	6.25 µg/mL (≈ 10.7 µM)		6.25 µg/mL (≈ 10.7 µM)	14 mm	6.25 µg/mL (≈ 10.7 µM)	6.25 µg/mL (≈ 10.7 µM)	30 mm	22 mm	30 mm		6.25 µg/mL (≈ 10.7 µM)	18 mm	26 mm	30 mm	30 µg/mL (≈ 51.6 µM)	26 mm			MIC (Klebsiella pneumoniae [19]): 6.25 µg/mL (≈ 10.7 µM); MIC [20]: 6.25 µg/mL (≈ 10.7 µM)
